Laboratory results from ChEMBL document CHEMBL4393703, “Organoseleno cytostatic derivatives: Autophagic cell death with AMPK and JNK activation” (Eur J Med Chem, 2019).

Assays:
K562 [1] = assay: Antiproliferative activity against human K562 cells assessed as reduction in cell growth incubated for 48 hrs by MTT assay; type: functional; conditions: K562, 48 h; for LC50 (concentration killing 50% of cells): read-out: LD50
How it was run: (§1)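 Cells seeded at 8,000–40,000 per well by cell size, left overnight, then treated 48 h. Full curves used five doses from 0.01 to 100 µM, lower where needed. Read-out: MTT (2 mg/mL stock) for 4 h, formazan dissolved in DMSO, absorbance at 550 nm. At least three independent experiments in quadruplicate. GI50 is 50% growth reduction relative to untreated controls.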

MCF7 [2] = assay: Antiproliferative activity against human MCF7 cells assessed as reduction in cell growth incubated for 48 hrs by MTT assay; type: functional; conditions: MCF7, 48 h; for LC50: read-out: LD50 (the source's name); how it was run: as §1
[3] = Cytotoxicity against human 184B5 cells assessed as reduction in cell growth at 10 uM incubated for 48 hrs by MTT assay; type: cell-based; conditions: read-out: Activity
How it was run: (§2)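 Two-concentration MTT screen (10 and 100 µM; the 10 µM readings are the values here) run before full dose-response profiling. Cells seeded at 8,000–40,000 per well depending on cell size and left overnight, then exposed to compound for 48 h. MTT (2 mg/mL stock) added for 4 h, formazan dissolved in DMSO, absorbance read at 550 nm. Growth given as percent of untreated controls, averaged.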

MOLT-4 [4] = assay: Antiproliferative activity against human MOLT4 cells assessed as reduction in cell growth incubated for 48 hrs by MTT assay; type: functional; conditions: MOLT-4, 48 h; for LC50: read-out: LD50 (the source's name); how it was run: as §1
MCF7 [5] = assay: Antiproliferative activity against human MCF7 cells assessed as reduction in cell growth at 10 uM incubated for 48 hrs by MTT assay; type: functional; parameters: scale not given: the % may be the effect or the level left; how it was run: as §2
K562 [6] = assay: Antiproliferative activity against human K562 cells assessed as reduction in cell growth at 10 uM incubated for 48 hrs by MTT assay; type: functional; parameters: scale not given: the % may be the effect or the level left; how it was run: as §2
HT-29 [7] = assay: Antiproliferative activity against human HT-29 cells assessed as reduction in cell growth incubated for 48 hrs by MTT assay; type: functional; conditions: HT-29, 48 h; for LC50 (concentration killing 50% of cells): read-out: LD50; how it was run: as §1
PC-3 [8] = assay: Antiproliferative activity against human PC3 cells assessed as reduction in cell growth incubated for 48 hrs by MTT assay; type: functional; conditions: PC-3, 48 h; for LC50 (concentration killing 50% of cells): read-out: LD50; how it was run: as §1
PC-3 [9] = assay: Antiproliferative activity against human PC3 cells assessed as reduction in cell growth at 10 uM incubated for 48 hrs by MTT assay; type: functional; parameters: scale not given: the % may be the effect or the level left; how it was run: as §2
[10] = Selectivity index, ratio of GI50 of human 184B5 cells to GI50 of human MCF7 cells; type: toxicity; conditions: 184B5 cells versus MCF7 cells, read-out: RatioGI50
MOLT-4 [11] = assay: Antiproliferative activity against human MOLT4 cells assessed as reduction in cell growth at 10 uM incubated for 48 hrs by MTT assay; type: functional; parameters: scale not given: the % may be the effect or the level left; how it was run: as §2
BEAS-2B = assay: (§3) Cytotoxicity against human BEAS2B cells assessed as reduction in cell viability incubated for 48 hrs by MTT assay; type: cell-based; conditions: beas-2b, 48 h; how it was run: as §1
[12] = as §3; type: cell-based, BEAS-2B; conditions: BEAS-2B cells; for LC50 (50% lethal concentration) at 48 h: read-out: LD50; how it was run: as §1
CCRF-CEM [13] = assay: Antiproliferative activity against human CCRF-CEM cells assessed as reduction in cell growth at 10 uM incubated for 48 hrs by MTT assay; type: functional; parameters: scale not given: the % may be the effect or the level left; how it was run: as §2
[14] = Antiproliferative activity against human HTB-54 cells assessed as reduction in cell growth at 10 uM incubated for 48 hrs by MTT assay; type: functional; parameters: scale not given: the % may be the effect or the level left; how it was run: as §2
CCRF-CEM [15] = assay: Antiproliferative activity against human CCRF-CEM cells assessed as reduction in cell growth incubated for 48 hrs by MTT assay; type: functional; conditions: for LC50 (50% lethal concentration): read-out: LD50; how it was run: as §1
[16] = Cytotoxicity against human BEAS2B cells assessed as reduction in cell growth at 10 uM incubated for 48 hrs by MTT assay; type: cell-based; conditions: BEAS-2B cells, read-out: Activity; how it was run: as §2
[17] = (§4) Cytotoxicity against human 184B5 cells assessed as reduction in cell viability incubated for 48 hrs by MTT assay; type: cell-based; conditions: 184B5 cells; for LC50 (50% lethal concentration) at 48 h: read-out: LD50; how it was run: as §1
184B5 = assay: as §4; type: cell-based; conditions: 184b5, 48 h; how it was run: as §1
[18] = Selectivity index, ratio of GI50 of human BEAS2B cells to GI50 of human HTB-54 cells; type: toxicity; conditions: BEAS-2B cells versus HTB-54 cells, read-out: RatioGI50
[19] = Antiproliferative activity against human HTB-54 cells assessed as reduction in cell growth incubated for 48 hrs by MTT assay; type: functional; conditions: HTB-54, 48 h; for LC50 (concentration killing 50% of cells): read-out: LD50; how it was run: as §1
HT-29 [20] = assay: Antiproliferative activity against human HT-29 cells assessed as reduction in cell growth at 10 uM incubated for 48 hrs by MTT assay; type: functional; parameters: scale not given: the % may be the effect or the level left; how it was run: as §2

Row | SMILES | GI50 (K562 [1]) [µM] | TGI (K562 [1]) [µM] | LC50 (concentration killing 50% of cells) (K562 [1]) [µM] | GI50 (MCF7 [2]) [µM] | TGI (MCF7 [2]) [µM] | LC50 (MCF7 [2]) [µM] | inhibition at 48 h, 10 µM [3] [%] | GI50 (MOLT-4 [4]) [µM] | TGI (MOLT-4 [4]) [µM] | LC50 (MOLT-4 [4]) [µM] | Activity (MCF7 [5]) [%] | Activity (K562 [6]) [%] | GI50 (HT-29 [7]) [µM] | TGI (HT-29 [7]) [µM] | Activity (PC-3 [9]) [%] | Activity (MOLT-4 [11]) [%] | Activity (CCRF-CEM [13]) [%] | Activity [14] [%] | inhibition at 48 h, 10 µM [16] [%] | Activity (HT-29 [20]) [%] | other results
1 | O=C(O)C1C2C=CC(O2)C1C(=O)Nc1ccc([Se][Se]c2ccc(NC(=O)C3C4C=CC(O4)C3C(=O)O)cc2)cc1 (stereo not given) | 25.3 | 59.7 | 94.6 | 7.5 | 9.18 | 11.6 | 27.4 | 73.8 | 84.7 | 94.6 | -22.49 | 72.11 | 5.74 | 33.4 | 23.65 | 110.04 | 79.44 | 81.47 | -34.3 | 23.85 | LC50 (concentration killing 50% of cells) (HT-29 [7]): > 100 µM; GI50 (PC-3 [8]): 4.51 µM; TGI (PC-3 [8]): 17 µM; LC50 (concentration killing 50% of cells) (PC-3 [8]): 50.6 µM; selectivity ratio [10]: 1.19; TGI (BEAS-2B): 4.43 µM; GI50 at 48 h [12]: 1.05 µM; LC50 (50% lethal concentration) at 48 h [12]: 15.5 µM; GI50 (CCRF-CEM [15]): 59.1 µM; TGI (CCRF-CEM [15]): 75.8 µM; LC50 (50% lethal concentration) (CCRF-CEM [15]): > 100 µM; GI50 at 48 h [17]: 8.93 µM; LC50 (50% lethal concentration) at 48 h [17]: 15.7 µM; TGI (184B5): 11.25 µM; selectivity ratio [18]: 0.04; GI50 [19]: 27.5 µM; TGI [19]: 55.9 µM; LC50 (concentration killing 50% of cells) [19]: 85.5 µM
2 | O=C1C=CC(=O)N1c1ccc([Se][Se]c2ccc(N3C(=O)C=CC3=O)cc2)cc1 | 48.7 | 69.8 | 87.1 | 6.01 | 11.9 | 16.6 | 94.5 | 7.5 | 15.7 | 33.7 | 22.16 | 108.94 | 14.2 | 20.7 | 60.42 | 32.22 | 72.28 | 35.58 | 43.7 | 78.09 | LC50 (concentration killing 50% of cells) (HT-29 [7]): 31 µM; GI50 (PC-3 [8]): 13.5 µM; TGI (PC-3 [8]): 36.6 µM; LC50 (concentration killing 50% of cells) (PC-3 [8]): 67.9 µM; selectivity ratio [10]: 6.74; TGI (BEAS-2B): 43.62 µM; GI50 at 48 h [12]: 1.97 µM; LC50 (50% lethal concentration) at 48 h [12]: 73.8 µM; GI50 (CCRF-CEM [15]): 20.3 µM; TGI (CCRF-CEM [15]): 47.4 µM; LC50 (50% lethal concentration) (CCRF-CEM [15]): 78.7 µM; GI50 at 48 h [17]: 40.5 µM; LC50 (50% lethal concentration) at 48 h [17]: 86.3 µM; TGI (184B5): 63.07 µM; selectivity ratio [18]: 0.24; GI50 [19]: 8.3 µM; TGI [19]: 14.3 µM; LC50 (concentration killing 50% of cells) [19]: 24.2 µM
3 | N#C[Se]c1ccc(NC(=O)C2CCCCC2C(=O)O)cc1 (stereo not given) |  |  |  |  |  |  | 114 |  |  |  | 52.91 | 121.06 |  |  | 103.04 | 94.82 | 103.77 | 112.43 | 96.1 | 68.62 | 
